From PubChem
An excerpt weighted towards active compounds, which were near 2% of everything screened.
MBD2 inh: inhibitors of MBD2 binding to methylated DNA, primary screen, biochemical, TR-FRET, DNA-binding domain, human | AID 686964, 2013 | Methyl-CpG-binding domain protein 2 (Homo sapiens), Q9UBB5 | MBD2 binding to methylated oligonucleotide | inhibition, % at 4.4 µM | 370,000 compounds, 0.31% hits; in the data active = inhibition above about 13%
ASAP1 GAP inh: inhibitors of human ASAP1 ArfGAP activity, primary screen, biochemical, fluorescence polarization | Arf-GAP with SH3 domain, ANK repeat and PH domain-containing protein 1 (Homo sapiens), … | ASAP1-stimulated ARF1 GTP hydrolysis, GDP FP detection | inhibition, % at 16.5 µM | 360,000 compounds, 0.19% hits | AID 624377, 2012; in the data active = inhibition above about 25%
Target sequence (Q9ULH1 325-724 limits assumed): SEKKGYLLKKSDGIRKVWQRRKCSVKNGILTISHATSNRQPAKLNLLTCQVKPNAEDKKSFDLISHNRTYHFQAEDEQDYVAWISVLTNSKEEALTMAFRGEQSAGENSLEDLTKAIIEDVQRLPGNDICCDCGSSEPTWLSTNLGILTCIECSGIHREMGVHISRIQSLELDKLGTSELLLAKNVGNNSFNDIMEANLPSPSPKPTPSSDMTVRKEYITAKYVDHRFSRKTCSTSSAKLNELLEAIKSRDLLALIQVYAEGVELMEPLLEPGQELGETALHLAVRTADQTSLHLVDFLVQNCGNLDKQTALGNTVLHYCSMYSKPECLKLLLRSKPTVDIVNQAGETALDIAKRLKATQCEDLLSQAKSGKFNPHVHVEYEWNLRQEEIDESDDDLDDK
LEDGF integ inh: blockers of LEDGF/p75-dependent integrase strand transfer – biochemical, TR-FRET, high throughput, primary screen. inhibition, % at 3.7 µM. HIV-1 integrase (with human LEDGF/p75). 370,000 compounds, 0.64% hits. AID 743269, 2014. TR-FRET IN-LEDGF/p75 DNA integration, Eu/Cy5;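 active = inhibition above the screen-wide mean plus 3 SD, cut at about 13% in these data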;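 note: signal is the Cy5 over europium emission ratio at 671 and 618 nm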
ARFGAP1 inhibitor: inhibitors of rat ARFGAP1 GAP activity, primary screen, biochemical, fluorescence polarization, GDP tracer; ADP-ribosylation factor GTPase-activating protein 1 (Rattus norvegicus), Q62848; 360,000 compounds, 0.26% hits; Arfgap1-stimulated ARF1 GTP hydrolysis, GDP FP detection; inhibition, % at 16.5 µM;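 active = inhibition above a per-plate limit, mean inhibition of low control wells plus 3 SD, cut at about 25% in these data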
Target sequence (Q62848 1-136 limits assumed): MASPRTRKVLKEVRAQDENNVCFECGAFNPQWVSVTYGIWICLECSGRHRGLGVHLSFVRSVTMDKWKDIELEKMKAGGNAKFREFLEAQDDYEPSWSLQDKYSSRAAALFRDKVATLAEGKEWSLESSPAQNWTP
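Replicates: Single well per compound | Assay system: Truncated rat Arfgap1 GAP domain | Control set: No-Arfgap1 wells (100%) versus DMSO full-reaction wells (0%) | Times: Enzyme reaction 120 min at 25 °C after 20 min preincubation | Reagent: Human ARF1(Δ1-17)-GTP substrate | Measured by: Tracer-displacement fluorescence polarization with EDTA stop, 620/688 nm | Measure: Percent inhibition of Arfgap1-stimulated GTP hydrolysis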
TCR CD3 inh: inhibitors of human TCR-CD3 interaction, primary screen, biochemical, fluorescence, TAMRA-labeled TCR probe; T-cell receptor (TCR); inhibition, % at 9.4 µM; 360,000 compounds, 0.37% hits; AID 651800, 2012; in the data active = inhibition above about 19%;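 note: recombinant mutant TCR 2C K166C tagged with TAMRA read by polarization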
UHRF1 binding: UHRF1 methylated DNA binding inhibitors, primary screen, counter-screen for MBD2 inhibitor project, biochemical, TR-FRET, human UHRF1, single concentration | E3 ubiquitin-protein ligase UHRF1 (Homo sapiens), Q96T88 | UHRF1 binding to methylated oligo | inhibition, % at 4.4 µM | 370,000 compounds, 0.75% hits | AID 687016, 2013; in the data active = inhibition above about 21%;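 note: UHRF1 SRA domain binding a hemimethylated CpG hairpin DNA probe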
BSA TAMRA ctr: compounds interfering with TAMRA-BSA probe, counter-screen for TCR-CD3 interaction inhibitor project, biochemical, fluorescence, TAMRA-labeled BSA; 1,200 compounds, 10% hits; TAMRA-labeled BSA probe fluorescence counterscreen; inhibition, % at 9.4 µM; shares compounds with TCR CD3 inh; in the data active = inhibition above about 23%
TCR-CD3 conf: TCR-CD3 interaction inhibitors, retest, confirmation, biochemical, fluorescence, TAMRA-labeled TCR probe; shares compounds with TCR CD3 inh; inhibition, % at 9.4 µM; TAMRA-labeled TCR probe fluorescence binding assay; 1,200 compounds, 48% hits; in the data active = inhibition above about 19%
UHRF1 ctr MBD2: UHRF1 methylated DNA binding inhibitors, counter-screen for MBD2 inhibitor project, biochemical, TR-FRET, human UHRF1; UHRF1 binding to methylated oligonucleotide; inhibition, % at 4.4 µM; shares compounds with MBD2 inh; 1,000 compounds, 25% hits; in the data active = inhibition above about 21%;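 note: UHRF1 SRA domain binding a labeled hemimethylated CpG hairpin DNA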
MBD2 confirm: inhibitors of MBD2 binding to methylated DNA, confirmation, biochemical, TR-FRET, DNA-binding domain, human; TR-FRET MBD2-DBD binding to methylated oligonucleotide; inhibition, % at 4.4 µM; AID 720531, 2013; shares compounds with MBD2 inh; 1,000 compounds, 26% hits
IN multimer act: HIV-1 IN multimer formation enhancers, counter-screen for LEDGF/p75 integration inhibitor project, biochemical, TR-FRET | shares compounds with LEDGF integ inh | TR-FRET HIV-1 integrase multimerization | 2,000 compounds, 17% hits | activation, % at 7.7 µM; in the data active = activation above about 8.9%
TRFRET interf: TR-FRET optical interference artefacts, confirmation, artefact control for LEDGF/p75-dependent integration inhibitor project, biochemical, HIV-1 IN multimerization. shares compounds with LEDGF integ inh. TR-FRET optical interference counterscreen. inhibition, % at 7.7 µM. 2,000 tested, under 10 active. AID 1053135, 2014;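 active = inhibition above the mean over all tested compounds plus 3 SD, which no compound reached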
LEDGF integ conf: inhibitors of HIV-1 IN-LEDGF/p75 DNA integration, confirmation, biochemical, TR-FRET | shares compounds with LEDGF integ inh | TR-FRET LEDGF/p75-dependent HIV-1 integration | inhibition, % at 3.7 µM | 2,000 compounds, 36% hits
Each line names hits and unclear results; the compound was inactive in the other large screens (follow-up assays come after a bar, where shown). Cut-off read from the data, not from the text of the source, unless noted: active = inhibition above about 14%; inactive = the rest.

COc1cccc(C(O)c2nc(-c3cc4ccccc4o3)cs2)c1 (stereo not given)	none
Cc1ccc(C(=O)c2ccccc2C(=O)OCC(=O)N2C(C)CCCC2C)cc1 (stereo not given)	none
Cc1cc(C)cc(OCCCN2CCC(C(O)(c3ccccc3)c3ccccc3)CC2)c1	none
COc1c(-c2ccc(O)cc2)oc2cc(O)cc(O)c2c1=O	LEDGF integ inh 15, TCR CD3 inh 32, UHRF1 binding 28 | BSA TAMRA ctr inactive | TCR-CD3 conf inactive | IN multimer act inactive | TRFRET interf inactive | LEDGF integ conf 45
CCC1=NN(C(=O)c2ccccc2Br)C(O)(c2ccc(Br)cc2)C1 (stereo not given)	none
CCOc1ccc(CNc2ccc(S(N)(=O)=O)cc2)cc1	TCR CD3 inh 152.4 | BSA TAMRA ctr inactive | TCR-CD3 conf inactive
O=C1NC(=O)C(c2ccccc2[N+](=O)[O-])=C1Nc1ccc(O)c(Cl)c1	LEDGF integ inh 26, TCR CD3 inh 20 | BSA TAMRA ctr inactive | TCR-CD3 conf inactive | IN multimer act inactive | TRFRET interf inactive | LEDGF integ conf inactive
Nc1ncnc2oc(-c3ccco3)c(-c3ccco3)c12	MBD2 inh 81, LEDGF integ inh 86, TCR CD3 inh 58, UHRF1 binding 92 | BSA TAMRA ctr inactive | TCR-CD3 conf 27 | UHRF1 ctr MBD2 53 | MBD2 confirm 39
O=C1[C@@H]2CSCN2C(=O)CN1Cc1ccccc1F	none
CCOC(=O)C1(C)C=C(Nc2ccc(O)cc2)C(=O)N1c1ccc(O)cc1 (stereo not given)	LEDGF integ inh 14, TCR CD3 inh 40 | BSA TAMRA ctr inactive | TCR-CD3 conf inactive | IN multimer act inactive | TRFRET interf inactive | LEDGF integ conf inactive
Cc1ccc(CNc2ccc(O)cc2)cc1	LEDGF integ inh 20, TCR CD3 inh 27 | BSA TAMRA ctr inactive | TCR-CD3 conf inactive | IN multimer act 11 | TRFRET interf inactive | LEDGF integ conf 31
CN(C)CCNC(=O)c1cccc(-c2cnc3c(NC=O)cc(-c4ccccc4F)cn23)c1	none
O=C(NNC(=O)C1CCN(S(=O)(=O)c2ccccc2C(F)(F)F)CC1)c1ccccc1O	TCR CD3 inh 31.4 | BSA TAMRA ctr inactive | TCR-CD3 conf 23.2
O=C(N/N=C/c1cc2c(cc1Cl)OCO2)c1cc(-c2ccccc2)n[nH]1	none
CCC(=O)N(c1ccccc1)C1CCN(C(=O)C(Cc2ccccc2)NC(C)=O)CC1 (stereo not given)	none (no result: ASAP1 GAP inh, ARFGAP1 inhibitor, TCR CD3 inh)
Cc1cc(NC(=O)COC(=O)C2CC(=O)N(c3ccc(Br)cc3)C2)no1 (stereo not given)	none
CC1=CN2C(=N)/C(=C/c3ccc([N+](=O)[O-])o3)C(=O)N=C2S1	LEDGF integ inh 18, TCR CD3 inh 72 | BSA TAMRA ctr inactive | TCR-CD3 conf inactive | IN multimer act inactive | TRFRET interf inactive | LEDGF integ conf 17
C=Cc1c(C)c2cc3[nH]c(cc4nc(cc5nc(cc1[nH]2)C(C)=C5CCC(=O)O)C(CCC(=O)O)=C4C)c(C)c3C=C	MBD2 inh 47, LEDGF integ inh 85, TCR CD3 inh 37, UHRF1 binding 75 | BSA TAMRA ctr inactive | TCR-CD3 conf 19 | UHRF1 ctr MBD2 97 | MBD2 confirm 67
Cc1c(C(=O)NNC(=O)c2ccccc2O)oc2ccc(Br)cc12	TCR CD3 inh 38.6 | BSA TAMRA ctr inactive | TCR-CD3 conf 24.1
O=c1c(O)c(-c2ccc(O)c(O)c2)oc2cc(O)cc(O)c12	LEDGF integ inh 89, TCR CD3 inh 19 | BSA TAMRA ctr inactive | TCR-CD3 conf inactive | IN multimer act 41 | TRFRET interf inactive | LEDGF integ conf 88
Cc1noc(C)c1COc1ccc(C(=O)NNC(=O)c2ccccc2O)cc1	TCR CD3 inh 25.0 | BSA TAMRA ctr inactive | TCR-CD3 conf 26.2
O=c1[nH]c(CN2CCc3ccccc3C2)nc2ccccc12	none
O=C(NCc1ccccc1Cl)c1[nH]c(C(F)(F)F)nc1-c1ccccc1	none
